UCH37 DUB inh – inhibitors of human UCH37 deubiquitinase, primary screen, biochemical, Ub-AMC cleavage, fluorescence; Ubiquitin carboxyl-terminal hydrolase isozyme L5 (Homo sapiens), Q9Y5K5; purified proteasome/UCH37; inhibition, % (concentration not given with the values); 330,000 compounds, 0.33% hits; AID 588478, 2011;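 active means mean inhibition over replicate wells above about 20%, limit read from the data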;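 further: 0% = compound-free wells with enzyme and 100% = wells lacking proteasome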
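Schedule: 30 min plus 25 min, room temperature / Material: human UCH37 within purified proteasomes / Technique: AMC fluorescence intensity at 355/460 nm / Buffer or medium: pH 7.4 Tris-HCl (50 mM) with ovalbumin, ATP-MgCl2, DTT / Controls: wells without proteasome as full block, compound-free enzyme plus substrate as uninhibited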
Rtt109 Vps75 – inhibitors of C. albicans Rtt109/Vps75 HAT, primary screen, biochemical, ThioGlo CoA-SH fluorescence, plate reader; Histone acetyltransferase RTT109 (Candida albicans (strain SC5314 / ATCC MYA-2876)), …; 330,000 compounds, 0.16% hits; purified Rtt109/Vps75, 4 h; inhibition, % at 34.9 µM;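 active means inhibition of at least 50% in every replicate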
ALR inh – inhibitors of human ALR sulfhydryl oxidase, primary screen, biochemical, H2O2 detection, HRP-luminol luminescence, single point; 290,000 compounds, 3.8% hits; inhibition, % (concentration not given with the values); FAD-linked sulfhydryl oxidase ALR (Homo sapiens), P55789; purified ALR, DTT oxidation;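 active means mean replicate inhibition above about 79%, with every replicate also reaching it, limit read from the data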
Target sequence (P55789 whole entry, looked up): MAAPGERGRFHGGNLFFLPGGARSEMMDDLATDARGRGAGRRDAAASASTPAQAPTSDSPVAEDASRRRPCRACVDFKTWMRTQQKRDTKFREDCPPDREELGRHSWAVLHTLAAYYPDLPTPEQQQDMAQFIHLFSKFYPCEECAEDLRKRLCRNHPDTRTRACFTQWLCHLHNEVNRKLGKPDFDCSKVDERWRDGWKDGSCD
HDAC3 inh – HDAC3 deacetylase inhibitors, primary screen, biochemical, fluorescence, cell-free homogeneous; Histone deacetylase 3 (Homo sapiens), O15379; recombinant HDAC3, fluorogenic peptide/trypsin coupled; inhibition, % at 8.3 µM; 320,000 compounds, 0.15% hits; in the data active means inhibition above about 26%, passing the limit was not always enough
FAS-TE inh – FAS thioesterase domain inhibitors, primary screen, biochemical, fluorescence intensity, uHTS; recombinant FAS-TE, OMFH fluorogenic substrate, fluorescence endpoint; Fatty acid synthase (Homo sapiens), P49327; inhibition, % at 15 µM; 360,000 compounds, 0.67% hits;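 active means compounds whose normalised, plate-corrected inhibition of enzyme fluorescence in the single-dose primary screen is 50% or more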;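 further: 0% = DMSO with enzyme and 100% = substrate without enzyme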
PfM18AAP inh – PfM18AAP inhibitors, malaria aminopeptidase, primary screen, biochemical, QFRET, recombinant enzyme; 290,000 compounds, 1.2% hits; H-Glu-NHMec fluorogenic cleavage; inhibition, % at 7.35 µM;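 active means inhibition above the campaign mean inhibition over all tested compounds plus 3 SD, cut at about 28% in these data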;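 further: 0% = plate median of test compound wells and 100% = 2 mM ZnCl2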
Active calls of the source: *; ? = inconclusive; . = no result given. Shown are actives, neighbours in structure and some others; about 4.6% of the full set was active somewhere.

SMILES	UCH37 DUB inh	Rtt109 Vps75	ALR inh	HDAC3 inh	FAS-TE inh	PfM18AAP inh
Cc1onc(-c2ccccc2Cl)c1C(=O)Nc1sc2c(c1C#N)CCC2	2	-8	16	6	17	3
CCOc1ccc(OCCC(=O)OCC(=O)Nc2cc(C)nn2-c2ccccc2)cc1	1	8	23	-7	-3	.
O=S(=O)(c1cnccc1N1CCN(N=Cc2ccc(Br)cc2)CC1)N1CCCCC1	2	.	.	.	.	.
COc1ccc(OC)c(C=NNC(=O)c2cc3c(OC)cc(OC)cc3[nH]2)c1	-93	.	.	.	.	.
O=C(O)c1ccc(NC(=S)NC(=O)c2cccc(COc3ccccc3)c2)cc1	2	-1	97*	3	2	-9
CC(C)CN(C(=O)COC(=O)c1ccc(C#N)cc1)C1CCS(=O)(=O)C1 (centres undefined)	4	-8	-3	1	-4	.
Cc1ccc2nc(C)c(=NO)c(C)nc2c1	0	.	.	.	.	.
O=C(O)c1cc(NC(=O)c2ccccc2F)cc(NC(=O)c2ccccc2F)c1	4	-8	5	-6	-7	4
Cn1cc(C(=O)NN=Cc2ccc([N+](=O)[O-])cc2)c2ccccc21	7	.	.	.	.	.
COCCn1c(SCC(=O)c2ccccc2)nc2c(c1=O)SC(C)C2 (centres undefined)	6	-3	99*	-5	5	8
COc1cccc(NC(=O)CSC2=C(C#N)C(c3ccco3)C3=C(CCCC3=O)N2)c1 (centres undefined)	-1	7	59	-7	2	23
COCc1cc(=O)[nH]c(N=C(N)Nc2ccccc2C)n1	29*	.	.	.	.	.
O=c1cc(CO)oc(C(Nc2ccccn2)c2ccccc2F)c1O (centres undefined)	9	9	97*	5	2	-3
COc1ccc(C2c3[nH]c4ccccc4c3C[C@H]3C(=O)N(CCCO)CC(=O)N23)c(OC)c1 (some centres undefined)	2	-4	99*	-2	-6	-6
CCCNC(=O)CS(=O)Cc1nc(-c2ccccc2C)oc1C (centres undefined)	4	5	99*	0	-10	-4
O=[N+]([O-])c1ccc(N2CCCCC2)s1	20*	.	-3	5	-5	5
O=C(O)c1ccc2ncsc2c1	-2	-1	?	4	-6	62*
Cc1ccccc1NC1=NS(=O)(=O)c2ccccc21	4	2	-3	1	-7	2
O=c1oc2c3c4c(cc2s1)CCCN4CCC3	3	?	99*	1	1	13
CC(C)Nc1c([N+](=O)[O-])c(=O)oc2ccccc12	9	3	5	11	-5	4
COCC(=O)Nc1ccccc1-c1ccccc1	1	-2	-10	-3	-6	10
COC1=C(N)C(=O)c2nc(-c3nc(C(=O)O)c(C)c(-c4ccc(OC)c(OC)c4O)c3N)ccc2C1=O	82*	0	.	.	.	19
O=C(CNC(=S)NC(=O)c1ccccc1)c1ccccc1	3	-12	79*	2	12	5
O=C(/C=C/c1ccccc1)N/C(=C/c1ccccc1)C(=O)Nc1ccc(C(=O)O)cc1	6	7	87*	4	-2	7
COc1ccc(C(=O)NCc2nnc(SCC(=O)NO)n2Cc2ccccc2)cc1	-2	2	-3	91*	-7	-7
Cc1nc(N)sc1-c1csc(Nc2cccc(O)c2)n1	4	15	47	6	-4	31*
CCOc1ccc(CON=Cc2c(C)[nH]c(=O)[nH]c2=O)cc1	-1	.	.	.	.	.
CCn1cnc2c1c(=O)n(CC(=O)N1CCc3ccccc31)c(=O)n2Cc1ccccc1	1	-1	.	2	9	-2
O=C(/C=C/c1cccc([N+](=O)[O-])c1)NCc1ccccc1	4	0	19	1	44	-2
CCOc1cc(C=NNC(=O)CN2CCCCC2)ccc1O	-1	.	.	.	.	.
